Experimental data reported in ChEMBL document CHEMBL4371095, “Triazole-Based Inhibitors of the Wnt/β-Catenin Signaling Pathway Improve Glucose and Lipid Metabolisms in Diet-Induced Obese Mice” (J Med Chem, 2019).
Activity calls are given as the source filed them. The rule behind the calls is not given here.

Key:
[1] = organism: Mus musculus; experiment: Inhibition of Wnt/beta-catenin/Axin signaling in mouse hepatocytes assessed as decrease in SCD1 mRNA level at 5 uM by qPCR analysis; assay type: cell-based
Summary of the method: (§1)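 Normal mouse hepatocytes were treated with 5 μM compound, and lipogenic and gluconeogenic gene mRNA was measured by qPCR; mean ± S.D. of triplicates.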

[2] = biological target: Axin-1 (Homo sapiens) (UniProt O15169); experiment: Stabilization of Axin1 protein in HEK293 cells assessed as increase in cytoplasmic punctas at 1 uM after 14 hrs by DAPI staining based confocal microscopic method; assay type: cell-based
Summary of the method: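 HEK293 cells on poly-D-lysine slides were treated with 1 μM compound for 14 h. Cells were fixed in 10% formalin for 20 min, permeabilized with methanol, blocked with 5% BSA, stained overnight for Axin1 with secondary antibody for 2 h, counterstained with DAPI, and imaged by confocal microscopy.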

[3] = test system: Mus musculus; experiment: Decrease in serum cholesterol level in high fat diet fed C57BL/6J mouse at 40 mg/kg, ip administered every 2 days for 11 weeks; assay type: functional, organism-based
Summary of the method: (§2)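 Male mice, 8 weeks old, 24–27 g, given a 45% kcal fat diet for 6 weeks, then dosed i.p. every 2 days in corn oil vehicle with the diet continued. Sacrifice was about 24 h after the last dose. Liver was examined by H&E. Liver and serum triglyceride were measured by kit. Serum chemistry was included, and liver/body weight ratio was calculated.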

[4] = test system: Mus musculus; experiment: Decrease in hepatic GCK mRNA level in high fat diet fed C57BL/6J mouse at 40 mg/kg, ip administered every 2 days for 11 weeks by qPCR analysis; assay type: functional, organism-based
Summary of the method: (§3)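 Male mice, 8 weeks old, fed a 45% kcal fat diet for 6 weeks, then dosed i.p. every 2 days in corn oil vehicle for 11 weeks. Liver mRNA of the indicated genes was quantified at sacrifice; mean ± SEM, n = 5 per group.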

[5] = test system: Mus musculus; experiment: Decrease in body weight gain in high fat diet fed C57BL/6J mouse at 40 mg/kg, ip administered every 2 days for 11 weeks; assay type: functional, organism-based; summary of the method: as §2
[6] = test system: Mus musculus; experiment: Effect on hepatic ACAT2 mRNA level in normal chow diet fed C57BL/6J mouse at 40 mg/kg, ip administered every 2 days for 11 weeks by qPCR analysis; assay type: ADME, organism-based; details: in vivo
Summary of the method: (§4)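 Male mice, 8 weeks old, kept on normal chow throughout and dosed i.p. every 2 days in corn oil vehicle for 11 weeks. Body weight gain, liver/body weight ratio, and liver mRNA of the indicated genes were measured at sacrifice; mean ± SEM, n = 5 per group where stated.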

[7] = organism: Mus musculus; experiment: Inhibition of Wnt/beta-catenin/Axin signaling in mouse hepatocytes assessed as decrease in FASN mRNA level at 5 uM by qPCR analysis; assay type: cell-based; summary of the method: as §1
[8] = Toxicity in normal chow diet fed C57BL/6J mouse assessed as serum alkaline phosphatase level at 40 mg/kg, ip administered every 2 days for 11 weeks (reference value: 66.5 +/- 1.8 U/L); assay type: organism-based; details: in vivo
[9] = organism: Mus musculus; experiment: Inhibition of Wnt/beta-catenin/Axin signaling in mouse hepatocytes assessed as decrease in G6PASE mRNA level at 5 uM by qPCR analysis; assay type: cell-based; summary of the method: as §1
[10] = test system: Mus musculus; experiment: Decrease in hepatic G6pase mRNA level in high fat diet fed C57BL/6J mouse at 40 mg/kg, ip administered every 2 days for 11 weeks by qPCR analysis; assay type: functional, organism-based; summary of the method: as §3
[11] = test system: HEK293; experiment: Inhibition of Wnt/beta-catenin/Axin signaling (unknown origin) expressed in HEK293 cells assessed as decrease in Axin2 mRNA level after 48 hrs by qPCR analysis; assay type: cell-based; details: Homo sapiens
Summary of the method: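 HEK293 cells were treated with compound for 48 h, harvested in TRIzol, and Wnt target gene mRNA was quantified by qPCR.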

[12] = Toxicity in high fat diet fed C57BL/6J mouse assessed as serum LDH level at 40 mg/kg, ip administered every 2 days for 11 weeks (reference value: 469 +/- 67 U/L); assay type: organism-based; details: in vivo
[13] = test system: Mus musculus; experiment: Effect on hepatic […] mRNA level in normal chow diet fed C57BL/6J mouse at 40 mg/kg, ip administered every 2 days for 11 weeks by qPCR analysis; assay type: ADME, organism-based; details: in vivo; summary of the method: as §4
[14] = test system: HEK293; experiment: Inhibition of Wnt/beta-catenin/Axin signaling (unknown origin) expressed in HEK293 cells assessed as increase in Axin binding to beta-catenin after 12 hrs by immunoprecipitation method; assay type: cell-based; details: Homo sapiens
[15] = test system: Mus musculus; experiment: Effect on hepatic PEPCK mRNA level in normal chow diet fed C57BL/6J mouse at 40 mg/kg, ip administered every 2 days for 11 weeks by qPCR analysis; assay type: ADME, organism-based; details: in vivo; summary of the method: as §4
[16] = test system: Mus musculus; experiment: Decrease in hepatic lipid accumulation in high fat diet fed C57BL/6J mouse at 40 mg/kg, ip administered every 2 days for 11 weeks; assay type: functional, organism-based; summary of the method: as §2
[17] = organism: Mus musculus; experiment: Inhibition of Wnt/beta-catenin/Axin signaling in mouse hepatocytes assessed as decrease in ACAA1A mRNA level at 5 uM by qPCR analysis; assay type: cell-based; summary of the method: as §1
[18] = Toxicity in high fat diet fed C57BL/6J mouse assessed as serum triglyceride level at 40 mg/kg, ip administered every 2 days for 11 weeks (reference value: 93.5 +/- 12.1 mg/dl); assay type: organism-based; details: in vivo
[19] = Toxicity in normal chow diet fed C57BL/6J mouse assessed as serum cholesterol level at 40 mg/kg, ip administered every 2 days for 11 weeks (reference value: 183 +/- 16.6 mg/dl); assay type: organism-based; details: in vivo
[20] = test system: HEK293; experiment: Inhibition of Wnt3a activated Wnt/beta-catenin/Axin signaling (unknown origin) expressed in HEK293 cells assessed as degradation of beta-catenin by measuring decrease in beta-catenin protein expression at 1 to 10 uM after 2 hrs by Western blot method; assay type: cell-based; details: Homo sapiens
Summary of the method: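 HEK293 cells stimulated with WNT3a were treated with compound for 2 h. Cells were lysed in 10 mM HEPES, 100 μM EDTA, 10 mM KCl, 0.5% NP40, protein was quantified by BCA, and β-catenin and Axin1 were resolved on 10% SDS-PAGE and immunoblotted.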

[21] = test system: Mus musculus; experiment: Decrease in hepatic SCD1 mRNA level in high fat diet fed C57BL/6J mouse at 40 mg/kg, ip administered every 2 days for 11 weeks by qPCR analysis; assay type: functional, organism-based; summary of the method: as §3
[22] = test system: Mus musculus; experiment: Decrease in hepatic PEPCK mRNA level in high fat diet fed C57BL/6J mouse at 40 mg/kg, ip administered every 2 days for 11 weeks by qPCR analysis; assay type: functional, organism-based; summary of the method: as §3
[23] = Half life in mouse at 10 mg/kg, po or 10 mg/kg, iv administered as single dose by LC-MS analysis; assay type: ADME, organism-based; details: in vivo
Summary of the method: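 Compound was dissolved at 1 mg/ml in 10% Kolliphor EL and 10% polyethylene glycol in saline. Ten mice were split into intravenous and oral groups and given a single 10 mg/kg dose. Tail-vein blood was sampled at several time points and analysed by LC/MS/MS.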

[24] = test system: HEK293; experiment: Inhibition of Wnt/beta-catenin signaling (unknown origin) expressed in CK1alpha knock down HEK293 cells harboring TCF/LEF-responsive luciferase assessed as luminescence at 20 nM measured after 24 hrs by luciferase reporter gene assay relative to control; assay type: cell-based; set-up: scale not given: the % may be the effect or the level left; details: Homo sapiens
Summary of the method: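 HEK293 cells were transfected with siRNA against GSK3β, Axin or CK1α using RNAiMAX for 36 h. Cells were then treated with or without compound at 20 nM for 24 h, and TCF/LEF luciferase reporter activity was read.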

[25] = Toxicity in high fat diet fed mouse up to 200 mg/kg, ip by LC-MS analysis; assay type: organism-based; details: in vivo
[26] = test system: Mus musculus; experiment: Effect on hepatic SCD1 mRNA level in normal chow diet fed C57BL/6J mouse at 40 mg/kg, ip administered every 2 days for 11 weeks by qPCR analysis; assay type: ADME, organism-based; details: in vivo; summary of the method: as §4

Axin-1 (Homo sapiens), sequence (O15169 whole entry): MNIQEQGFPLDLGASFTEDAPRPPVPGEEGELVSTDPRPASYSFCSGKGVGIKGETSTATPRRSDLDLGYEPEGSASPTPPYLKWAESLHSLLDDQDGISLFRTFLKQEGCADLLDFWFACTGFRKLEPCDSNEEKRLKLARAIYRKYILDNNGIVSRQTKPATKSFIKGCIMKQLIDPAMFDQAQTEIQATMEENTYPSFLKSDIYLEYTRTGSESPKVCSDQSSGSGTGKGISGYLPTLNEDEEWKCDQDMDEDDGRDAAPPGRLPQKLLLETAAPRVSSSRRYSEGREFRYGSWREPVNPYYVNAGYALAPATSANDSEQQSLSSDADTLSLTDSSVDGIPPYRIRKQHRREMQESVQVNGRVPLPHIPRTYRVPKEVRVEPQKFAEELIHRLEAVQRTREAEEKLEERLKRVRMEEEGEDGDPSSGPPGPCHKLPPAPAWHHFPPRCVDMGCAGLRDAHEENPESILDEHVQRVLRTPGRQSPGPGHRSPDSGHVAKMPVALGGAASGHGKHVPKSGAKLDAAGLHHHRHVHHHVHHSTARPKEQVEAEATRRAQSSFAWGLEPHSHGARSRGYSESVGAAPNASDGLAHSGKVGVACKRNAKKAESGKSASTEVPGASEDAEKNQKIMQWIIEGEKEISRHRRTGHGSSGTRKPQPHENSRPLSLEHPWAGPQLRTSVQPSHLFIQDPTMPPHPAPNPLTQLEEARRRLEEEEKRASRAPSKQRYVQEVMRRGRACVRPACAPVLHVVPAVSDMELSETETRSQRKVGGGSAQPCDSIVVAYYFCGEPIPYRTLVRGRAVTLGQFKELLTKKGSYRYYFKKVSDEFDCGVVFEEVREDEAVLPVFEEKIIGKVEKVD

## Cc1ccccc1-n1nnc(C(=O)Nc2ccc3ccccc3n2)c1C
[1]
  inhibition: Active
[2]
  Activity: Active
[3]
  Activity: Active
[4]
  Activity: Active
[5]
  Activity: Active
[6]
  Activity: Non-Toxic
[7]
  inhibition: Active
[8]
  Activity: 57.5 U/L
[9]
  inhibition: Active
[10]
  Activity: Active
[11]
  inhibition: Active
[12]
  Activity: 313 U/L
[13]
  Activity: Non-Toxic
[14]
  inhibition: Active
[15]
  Activity: Non-Toxic
[16]
  Activity: Active
[17]
  inhibition: Active
[18]
  Activity: 85.3 mg/dL
[19]
  Activity: 194 mg/dL
[20]
  inhibition: Active
[21]
  Activity: Active
[22]
  Activity: Active
[23]
  half-life: 2.8 to 3.3 h
[24]
  Activity: 52%
[25]
  Activity: Non-Toxic
[26]
  Activity: Non-Toxic
